An excerpt weighted towards active compounds, which were near 2.9% of everything screened.
iPSC survival up: enhancers of single-cell hiPSC survival, primary screen, ATPlite luminescence | 360,000 tested, 0.044% active | 100% = ROCK inhibitor wells, 0% = DMSO | survival enhancement, % at 20 µM | AID 602274, 2012; in the data active = survival enhancement above about 18%;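 also: cells exposed to compounds for 16 hours before the ATP read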
H9c2 TAG inh: inhibitors of triacylglycerol accumulation, primary screen, cell-based, uHTS, fluorescence, H9c2 | inhibition, % at 12.5 µM | 230,000 tested, 0.66% active | H9c2 cells, Nile Red lipid (TAG) fluorescence; cells loaded with 200 µM oleic acid;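 active = pattern-corrected inhibition of lipid staining of at least 50% with the nuclear-stain viability signal not falling by more than 50%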;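 also: 0% = DMSO wells and 100% = triacsin C control wells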
Rev-erbA mod: modulators of Rev-erb alpha DNA binding, primary screen, biochemical, FITC-DNA, fluorescence polarization, uHTS; Nuclear receptor subfamily 1 group D member 1 (Homo sapiens), P20393; Rev-erbα–FITC-DNA binding, 90 min; activity, % at 10 µM; 370,000 tested, 0.79% active; AID 1259318, 2017;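 active = activity above about 14%, limit read from the data; passing the limit was not always enough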;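 also: 0% = DMSO wells with 35 nM protein and 100% = DMSO wells with 750 nM protein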
Target sequence (P20393 whole entry, looked up): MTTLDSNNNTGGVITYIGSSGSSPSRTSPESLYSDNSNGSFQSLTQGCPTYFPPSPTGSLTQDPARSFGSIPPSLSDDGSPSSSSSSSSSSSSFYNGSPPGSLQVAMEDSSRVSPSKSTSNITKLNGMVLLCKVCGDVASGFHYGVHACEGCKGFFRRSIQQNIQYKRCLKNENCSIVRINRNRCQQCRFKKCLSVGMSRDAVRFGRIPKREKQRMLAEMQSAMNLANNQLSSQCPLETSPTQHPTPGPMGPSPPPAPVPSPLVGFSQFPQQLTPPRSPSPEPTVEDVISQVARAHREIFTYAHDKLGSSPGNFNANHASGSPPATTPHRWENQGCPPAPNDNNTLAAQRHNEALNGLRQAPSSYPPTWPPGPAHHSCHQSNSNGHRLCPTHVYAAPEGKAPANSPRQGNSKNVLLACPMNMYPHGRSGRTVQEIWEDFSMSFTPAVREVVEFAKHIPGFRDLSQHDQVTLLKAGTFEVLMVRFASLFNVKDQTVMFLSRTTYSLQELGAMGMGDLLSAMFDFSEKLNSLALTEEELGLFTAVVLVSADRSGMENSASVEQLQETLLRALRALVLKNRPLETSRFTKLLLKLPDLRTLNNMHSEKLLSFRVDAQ
PG9 binder: binders of HIV-1 gp120 antibody PG9, primary screen, biochemical, TR-FRET; HIV-1 gp120 / PG9 antibody interaction; TR-FRET gp120-PG9 antibody binding; inhibition, % at 6.7 µM; 360,000 tested, 0.43% active; AID 624416, 2012; in the data active = inhibition above about 8.5%
T cruzi inh: inhibitors of intracellular T. cruzi growth, primary screen, luminescence, NIH3T3 host cells; 300,000 tested, 1.4% active; AID 1885, 2009; inhibition, % (no concentration beside the values); T. cruzi beta-gal in NIH3T3, 90 h;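 active = mean inhibition across valid replicates above about 55%, limit read from the data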;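 also: signal also drops with host cell toxicity which is not excluded here; 0% = plate median of DMSO wells and 100% = zero luminescence signal; higher percent means less beta-gal luminescence so fewer parasites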
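assay system = mouse NIH/3T3 fibroblasts infected with β-gal-expressing T. cruzi Tulahuen C4 | input = 5,000 NIH/3T3 host cells per well | buffer or medium = DMEM plus 2% FBS | timing = 3 h host attachment, then at least 90 h co-culture | measured by = GalScreen luminescence, 60 min | evaluation = luminescence reflecting intracellular parasite burden, expressed as percent inhibition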
beta cell repl: inducers of MIN6 beta-cell proliferation, primary screen, ATP luminescence, uHTS; MIN6 cells proliferation, ATPlite luminescence, 48 h; cells starved in 0.2% serum; 100% = growth in 10% serum; proliferation, % at 10 µM; AID 2380, 2010; 330,000 tested, 0.29% active;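 active = compounds whose signal lies at least 3.5 SD above the mean of all wells on their plate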;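 also: 0% = DMSO-treated cells in low-serum medium and 100% = 10% serum control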
* hit, by the source's call; ? = inconclusive; . = no result given.

SMILES | iPSC survival up | H9c2 TAG inh | Rev-erbA mod | PG9 binder | T cruzi inh | beta cell repl
CC1=CC(C)(C)Nc2ccccc21 | 2.3 | 8.8 | -3.7 | 0.4 | 75.2* | 2.3
O=C(Nc1ccc(Cl)cc1)OC1CCC12CCC(c1ccccc1)CC2 (centres undefined) | . | . | 4.7 | . | . | .
CC(C)(C)C(=O)Cn1c(=N)n(Cc2ccccc2Cl)c2ccccc21 | -1.1 | 3.4 | 0.2 | 2.7 | 57.4* | -2.5
Cc1cccc(Cc2cnc(N3C(=N)SC(C)C3=O)s2)c1 (centres undefined) | -0.8 | 7.0 | -7.5 | 1.4 | 68.1* | -6.7
CC(=O)Nc1ccc(CNc2ncnc3ccc(-c4c(C)noc4C)cc23)cc1 | 0.5 | 61.8* | -3.6 | 1.1 | . | -6.1
CCOC(=O)c1sc(Nc2ccccc2)nc1C | -0.5 | . | 1.8 | -0.6 | -11.7 | -3.5
O=[N+]([O-])c1ccc(/C=N/n2cnc3ccccc32)s1 | -1.8 | . | 3.7 | -4.9 | 73.0* | -4.6
N=c1c(C(=O)NCc2ccc(F)cc2)cc2c(=O)n3ccccc3nc2n1Cc1cccnc1 | 1.9 | 25.3 | -10.0 | -1.7 | 69.8* | 2.5
Cc1cc(NC(=O)CCCn2nc(C)c([N+](=O)[O-])c2C)no1 | -0.2 | 0.1 | -3.1 | 1.3 | 2.9 | -1.6
Cc1ccc(C(c2nnnn2C(C)(C)C)N(Cc2ccco2)Cc2cccs2)cc1 (centres undefined) | -1.7 | -51.2 | 2.1 | 2.5 | 63.8* | -5.4
Cc1cc(C)n2c(=O)c3ccc(Cl)cc3nc2c1C#N | -1.7 | 7.2 | -2.8 | 1.2 | -2.4 | -0.4
O=C(CSCc1ccccc1)N/N=C/c1ccccc1OCc1ccccc1 | 0.7 | . | -3.8 | -1.0 | -8.8 | -3.3
O=C(Nc1ccncc1)c1cc(S(=O)(=O)N2CCN(c3ccccc3)CC2)ccc1Cl | 0.1 | 1.9 | -3.9 | 1.5 | 61.2* | -2.6
O=C(CCc1ccc(Oc2cc([N+](=O)[O-])cc([N+](=O)[O-])c2)cc1)Nc1cccc(Cl)c1 | -0.4 | . | -4.2 | -0.2 | 50.4 | .
CCOc1ccc2nc(N(CCN(CC)CC)C(=O)c3ccc([N+](=O)[O-])cc3)sc2c1 | 1.1 | 9.2 | -1.4 | 1.1 | 54.9* | 2.8
Cc1onc(-c2c(Cl)cccc2Cl)c1C(=O)NN1CCCCCC1 | 0.1 | 6.8 | 4.7 | -1.6 | -10.2 | -0.4
COc1ccc(S(=O)(=O)NC2CC2)cc1C(=O)N1CCOCC1 | -2.1 | . | -1.6 | -0.8 | -15.9 | 0.9
CCOCCCn1c(=N)c(C(=O)NCc2ccc3c(c2)OCO3)cc2c(=O)n3ccccc3nc21 | . | . | -3.1 | 0.1 | 59.5* | -3.1
CCC(C(=O)c1ccc(O)cc1)c1ccccc1 (centres undefined) | -1.2 | -20.5 | -5.0 | 1.4 | -2.1 | 1.7
O=S1(=O)N=C(Nc2ccc(N3CCOCC3)cc2)c2ccccc21 | 0.4 | . | -0.6 | -4.2 | -4.5 | 1.4
CC(=O)c1ccc(N2CCN(C(=O)CCC(=O)c3cccs3)CC2)cc1 | -0.2 | -6.2 | -4.2 | -1.7 | 8.3 | -2.1
CC1CCN(CCCOc2ccc(Cl)cc2Br)CC1 | 0.3 | 0.2 | 0.4 | 1.6 | 16.2 | -3.2
CC(C)(CN1CCN(Cc2ccccc2)CC1)NS(=O)(=O)c1ccccc1 | 0.0 | -9.8 | -1.1 | -0.1 | 36.8 | 1.4
COc1ccc(C(=O)Nc2nc(C)c(C)s2)cc1OC | -0.9 | 0.5 | -2.5 | -1.0 | -15.8 | -3.4
CCN1C(=O)/C(=C2/C=Cc3cc(C)ccc3N2CC)N(C)C1=S | 1.5 | . | -1.7 | -23.4 | 5.0 | -2.1
SMILES | iPSC survival up | H9c2 TAG inh | Rev-erbA mod | PG9 binder | T cruzi inh | beta cell repl
O=C1CCC2(C(=O)O)Sc3ccccc3N12 (centres undefined) | 20.9* | . | 0.4 | 0.7 | -27.2 | -0.9
CCN1CCCC1CNC(=O)c1cc2c(-c3ccc(Cl)cc3)nn(C)c2s1 (centres undefined) | -4.6 | 52.7* | . | . | 30.1 | -8.4
CC1Cc2ccccc2N1C(=O)c1cnc2sccn2c1=O (centres undefined) | -0.8 | -3.1 | -3.8 | -1.1 | -21.3 | 4.9
NC(=O)c1nn(-c2ccccc2)nc1NC(=O)CN1CCCC1 | -0.4 | -1.3 | -3.5 | -0.6 | 0.3 | 0.8
Cc1cc(NC(=O)CSc2nc(C(C)C)nc3ccccc23)no1 | -1.7 | -28.2 | 0.9 | 1.8 | -9.0 | -0.6
COc1ccc(-c2cn(-c3ccc(Cl)cc3)c3[n+]2CCCCC3)cc1 | 0.0 | -9.0 | 1.5 | -2.3 | 57.6* | -4.0
Cc1cccc(-c2nnc3n2N=C(c2ccccc2Br)CS3)c1 | -2.3 | -4.6 | 2.0 | 0.2 | 18.7 | 7.3*
CC1=CC(C)(C)Nc2ccc(OS(=O)(=O)c3ccc(C)cc3)cc21 | -1.0 | . | 0.9 | -0.4 | 52.8 | -5.7
Cc1ccc(CCNC(=O)CNC(=S)N(Cc2ccccc2)Cc2cccnc2)cc1 | 3.2 | -3.3 | -1.9 | 1.2 | 72.4* | 1.0
CCC(=O)c1cc(F)c(N2CCN(S(=O)(=O)c3ccc(C)cc3)CC2)cc1C | -1.6 | . | 2.4 | 2.4 | 58.9* | -1.8
CC(C#N)(NC(=O)CN1CCN(S(=O)(=O)c2ccc(Br)cc2Cl)CC1)C1CC1 (centres undefined) | 0.0 | -8.6 | 4.1 | -0.6 | . | -3.7
COc1ccc(NC(=O)CSc2nc3ccccc3c3nc4ccccc4n23)cc1 | -0.9 | . | 7.0 | -1.5 | . | .
CN(C)CCN(C(=O)c1ccc(S(=O)(=O)N(C)c2ccccc2)cc1)c1nc2cc3c(cc2s1)OCCO3 | -0.5 | 7.7 | -2.8 | -0.3 | ? | -0.6
Cc1ccc(S(=O)(=O)c2c(N)n(/N=C/c3ccco3)c3nc4ccccc4nc23)cc1 | 1.3 | . | 10.3 | 0.6 | 78.5* | -1.1
Cc1ccc(C2c3c(C)nn(-c4ccc([N+](=O)[O-])cc4)c3N=C3C(=O)Nc4ccccc4N32)cc1 (centres undefined) | . | . | . | . | 64.9* | -6.8
CC(C)(C)c1ccc(CN(Cc2ccccc2)C(c2ccccn2)c2nnnn2C(C)(C)C)cc1 (centres undefined) | -2.7 | 5.4 | 11.7 | -1.6 | 61.8* | -3.4
O=C(Nc1cc(Cl)ccc1-n1cncn1)c1ccccc1OC(F)F | 0.1 | -21.8 | -4.1 | 0.5 | . | 0.0
CCOC(=O)CC(=O)CSc1nccc(-c2cccnc2)n1 | -0.3 | 4.3 | 0.5 | 0.9 | -2.8 | -0.5
O=C(Nc1ccncc1)c1cc(S(=O)(=O)N2CCCC2)ccc1Cl | 46.9* | -16.8 | -3.0 | 0.1 | . | 2.8
COCCN(Cc1cn[nH]c1-c1ccc2cc(OC)ccc2c1)C(C)C | 1.0 | . | 1.0 | -0.8 | 65.5* | -1.9
CNCc1ccccc1Sc1ccc(OC)c(OC)c1 | -1.3 | -15.3 | 5.2 | -0.9 | 9.0 | -2.3
CC(C)(C)CC(C)(C)NC(=S)Nc1ccc(S(=O)(=O)N2CCOCC2)cc1 | -2.2 | . | 2.0 | -2.6 | 0.8 | -2.4
CCOC(=O)C1=C(C)NC2=C(C(=O)c3ccccc32)C1c1ccc([N+](=O)[O-])o1 (centres undefined) | -0.5 | 15.2 | -2.1 | -2.5 | 58.3* | -5.1
